Screens (PubChem BioAssay)
Compounds with a hit are over-represented: about 3.7% of the library has one in this group of screens.
NPY-Y2 antag – NPY-Y2 (human) receptor antagonism | NPY-Y2 expressing cells, antagonist mode | inhibition, % at 2.7 µM | 0.99% of 140,000 active | AID 793; in the data active = inhibition above about 17%;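 also: 0% = vehicle with agonist challenge and 100% = reference antagonist with challenge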
NPY1 pot ag – potentiates or activates human NPY-Y1 receptor; P25929; NPY-Y1 expressing cells, potentiator/agonist activation; activation, % at 3.6 µM; 0.37% of 220,000 active; in the data active = activation above about 33%, passing the limit was not always enough;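 also: cells stimulated with NPY at EC10 then isoproterenol at EC100; 0% = low agonist plus stimulus and 100% = saturating agonist plus stimulus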
Furin inh – human furin inhibition. AID 463115. purified furin, fluorogenic substrate cleavage. inhibition, % at 20 µM or 30 µM. P09958. 0.061% of 220,000 active; in the data active = inhibition above about 25%
Target sequence (P09958 108-714 limits assumed): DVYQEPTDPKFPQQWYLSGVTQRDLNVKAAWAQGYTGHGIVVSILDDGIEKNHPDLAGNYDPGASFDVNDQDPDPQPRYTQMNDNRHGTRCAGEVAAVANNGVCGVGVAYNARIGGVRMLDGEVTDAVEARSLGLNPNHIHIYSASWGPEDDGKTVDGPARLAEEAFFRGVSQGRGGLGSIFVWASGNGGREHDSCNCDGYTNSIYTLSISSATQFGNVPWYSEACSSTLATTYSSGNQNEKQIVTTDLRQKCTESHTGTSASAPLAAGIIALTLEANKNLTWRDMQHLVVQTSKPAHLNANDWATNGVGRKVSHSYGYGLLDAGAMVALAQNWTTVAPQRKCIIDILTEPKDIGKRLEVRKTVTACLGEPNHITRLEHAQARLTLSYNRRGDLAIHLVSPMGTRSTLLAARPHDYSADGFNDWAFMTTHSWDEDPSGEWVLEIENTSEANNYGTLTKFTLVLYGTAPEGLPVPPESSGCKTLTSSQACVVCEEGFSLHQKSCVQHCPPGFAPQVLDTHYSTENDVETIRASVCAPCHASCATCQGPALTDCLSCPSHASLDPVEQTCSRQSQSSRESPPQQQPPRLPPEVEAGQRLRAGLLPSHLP
NPY-Y2 PAM-ag – human NPY-Y2 potentiation or agonism, primary screen | activation, % at 3.6 µM | 0.45% of 220,000 active | P49146 | cells expressing NPY-Y2, potentiator/agonist read-out; in the data active = activation above about 27%;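 also: cells stimulated with NPY near EC25 plus isoproterenol at EC100; 0% = vehicle plus submaximal agonist and 100% = vehicle plus saturating agonist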
KCC2 mod – modulators of human KCC2 chloride dependent transport | Q9H2X9 | KCC2 cells, thallium flux FluoZin-2 fluorescence | B-score of Tl+ flux slope (higher = more flux/activation; lower = inhibition) at 10 µM | 2.2% of 190,000 active | AID 1456;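 active = thallium flux slope and its plate-corrected score both differing from the plate sample mean at a set confidence after two filtering rounds, in either direction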;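 also: slope of fluorescence scaled to starting intensity during 10 to 20 s after thallium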
NPY-Y1 antag – blocks the human neuropeptide Y Y1 receptor; P25929; HEK293-CNG Y1 cells, membrane potential fluorescence; NPY at EC95, then isoproterenol; inhibition, % at 3.6 µM; 1% of 200,000 active;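 active = inhibition above the campaign mean inhibition of all tested compounds plus 3 SD, cut at about 20% in these data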;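 also: 0% = DMSO wells given NPY plus isoproterenol and 100% = isoproterenol alone without NPY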
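Material: HEK293 cells with Y1 receptor plus CNG channel; times: compound incubation 1 h at room temperature, readout 45 min post-stimulation; signal: fluorescence, membrane potential probe; read-out basis: fluorescence ratio normalized to % inhibition between controls; benchmarks: full-block control isoproterenol-only wells, zero-block control NPY plus isoproterenol wells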
KCC2 secondary – confirmation of human KCC2 transport modulators; shares compounds with KCC2 mod; HEK293-KCC2, thallium flux, FluoZin2 fluorescence; active compounds read high; normalised thallium flux (F/F0 slope) at 10 µM; 15% of 3,700 active; AID 1713;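 active = thallium flux slope above the same plate's solvent-only control mean plus 3 SD; inconclusive = the two replicate wells disagree; inactive = no significant difference from solvent-only control wells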
KCC2 bumet counter – thallium flux despite bumetanide block in KCC2 cells, secondary assay 3 | shares compounds with KCC2 mod | HEK293-KCC2 + bumetanide/ouabain, thallium flux FluoZin2; active compounds read high | normalized thallium flux at 10 µM | 49% of 3,700 active | AID 1714;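 active = thallium entry rate above the same plate's blocked-transporter control wells by more than 3 SD; inconclusive = the two repeat wells disagree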;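 also: raw slope of fluorescence over initial fluorescence between 10 and 20 s after thallium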
KCC2 secondary2 – KCC2 (human) modulation, second secondary assay; shares compounds with KCC2 mod; HEK293-KCC2, thallium flux FluoZin2 fluorescence; actives lie on both sides; F/F0 rise rate, 10–20 s post-thallium; normalized thallium flux at 10 µM; 23% of 3,700 active;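 active = thallium flux slope more than 3 SD above or below the plate's solvent-only control mean, mostly below; inconclusive = the two repeat wells disagreed; inactive = no significant shift from solvent-only controls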;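 also: raw slope with 0.1% DMSO as baseline and bumetanide as block control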
HEK293 Tl flux – counter-screen for KCC2 modulators: effect in parental HEK293 cells; shares compounds with KCC2 mod; thallium flux FluoZin2, ouabain; baseline-ratio fluorescence slope, 10–20 s after thallium; thallium flux rate (normalised fluorescence) at 10 µM; 46% of 3,700 active; AID 1716;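 active = thallium flux rate significantly above the same plate's solvent-only control wells, beyond their mean plus 3 SD; inconclusive = the two replicate wells gave conflicting results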
KCC2 retest ouab – confirmation of human KCC2 modulators with ouabain; HEK293-KCC2, thallium flux FluoZin2 fluorescence; bidirectional: low = inhibitor, high = activator; raw Tl+ flux slope (below DMSO = inhibition, above = activation) at 10 µM; 48% of 3,700 active; shares compounds with KCC2 mod;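 active = thallium flux slope beyond 3 SD from same-plate DMSO control mean in most replicates, usually higher, sometimes lower; inconclusive = repeat tests gave conflicting results; inactive = no significant difference from controls in most replicates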;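 also: slope of initial-normalized fluorescence between seconds 10 and 20 after thallium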
HEK counter2 – counter-screen for KCC2 modulators: effect in parental HEK293 cells. thallium flux slope at 10 µM. shares compounds with KCC2 mod. thallium flux FluoZin-2 fluorescence slope. 33% of 3,700 active;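 active = thallium flux slope above the same plate's solvent-control mean plus 3 SD in both duplicate wells; inconclusive = duplicate wells that disagreed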;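 also: run without ouabain in cells lacking the KCC2 cotransporter; slope of fluorescence scaled to its starting value between 10 and 20 s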
The depositor's hits bear a star; ? = inconclusive; · = no result given.

SMILES	NPY-Y2 antag	NPY1 pot ag	Furin inh	NPY-Y2 PAM-ag	KCC2 mod	NPY-Y1 antag	KCC2 secondary	KCC2 bumet counter	KCC2 secondary2	HEK293 Tl flux	KCC2 retest ouab	HEK counter2
C=CCNc1nc(S(=O)Cc2ccc(C)cc2)nc2c1CCCC2 (stereo unspecified)	·	4	-10	-3	-2.5	11	·	·	·	·	·	·
COc1ccc(Oc2c(Cl)cnn(-c3ccc(F)cc3)c2=O)cc1	0	32	3	2	-3.1*	-7	0.0084	?	0.032	0.0062	0.017*	0.0092
Oc1[nH]c2ccc(Br)cc2c1N=NC(=S)NCC1CCCO1 (stereo unspecified)	·	23	6	5	35*	·	0.014*	0.048*	0.034	?	0.036*	0.018*
CC(C)(C)c1cc(C(=O)NNC(=O)c2ccc(C(F)(F)F)cc2)no1	·	5	-7	-23	64*	·	0.028*	0.083*	?	0.041*	0.045*	0.022*
CCOC(=O)Cc1csc(NC(=O)Nc2ccc(F)cc2)n1	·	1	-14	-2	0.79	·	·	·	·	·	·	·
CN(C)S(=O)(=O)N(CC(=O)NCCSCc1ccccc1)c1ccccc1	·	-3	-27	-16	-3.7*	6	0.0062	0.006*	0.024*	0.0071	?	0.01
O=C(COc1ccc(Cl)cc1)Nc1nnc(-c2ccc3c(c2)CCCC3)o1	5	-2	2	-2	6.2*	2	?	0.021*	0.037	?	0.032*	?
CC(/C=C/c1ccccc1)=N\NC(=S)NC(C)C	·	-10	1	-11	8*	8	0.0068	0.018*	0.03	0.017*	?	0.014*
O=C(OCc1ccccn1)c1ccc(COc2ccc3ccccc3c2)o1	·	-6	-15	-14	-0.89	·	·	·	·	·	·	·
COc1ccc(C(=O)CSc2[nH]c(=O)cc(C(F)(F)F)c2C#N)cc1	·	-27	2	-9	·	·	·	·	·	·	·	·
O=C(CN(c1ccc2c(c1)OCCO2)S(=O)(=O)c1ccccc1)NCc1ccc(Cl)cc1	5	1	-17	5	-1.8	-1	·	·	·	·	·	·
CC[C@@H](C)[C@@H](C(=O)N1CCN(C(=O)OC(C)(C)C)CC1)n1cc(CCCCNC(=O)OC(C)(C)C)nn1	·	-3	-22	-3	-1.1	-1	·	·	·	·	·	·
COc1ccc(CC(=O)NC(C)C2COc3ccccc3O2)cc1OC (stereo unspecified)	·	6	-35	3	-0.78	5	·	·	·	·	·	·
COc1ccc(CN(C(=O)c2cccs2)c2ccccc2C(=O)O)cc1	·	9	-19	-1	0.17	·	·	·	·	·	·	·
COCC(=O)Nc1cc([N+](=O)[O-])ccc1OC	6	4	-11	8	-0.26	-1	·	·	·	·	·	·
c1ccc(-c2cccc(-c3ccccn3)n2)nc1	1	-3	-14	4	-0.18	1	·	·	·	·	·	·
COc1ccc(C(=O)NNC(=O)c2ccc(C(C)(C)C)cc2)cc1	·	-1	-35	-13	-1.3	5	·	·	·	·	·	·
COC(=O)c1ccccc1NC(=O)c1cccc(NC(=O)C(C)C)c1	·	-23	-18	-5	-1.2	0	·	·	·	·	·	·
O=C(CCn1nc(-c2ccc(Cl)cc2)ccc1=O)N1CCN(c2ccccn2)CC1	2	3	-16	-5	-1.7	2	·	·	·	·	·	·
